Bioassay records from PubChem BioAssay.
A selection: hits, their analogues and other compounds. The true share with any hit is near 2%.
CXCR6 block: CXCR6 (human) receptor inhibition; inhibition, % at 20 µM; CHO-K1 PathHunter CXCR6 beta-arrestin, luminescence; AID 602244; hit rate 0.36% among 360,000; O00574; in the data active means inhibition above about 34%, passing the limit was not always enough;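 further: antagonist mode with CXCL16 agonist at 10 nM final; 0% = 10 nM CXCL16 with DMSO and 100% = unstimulated wells without agonist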
EBI2 block: antagonists of human EBI2 receptor; P32249; EBI2 beta-arrestin recruitment, luminescence, 7a,25-OHC stimulated; inhibition, % at 5 µM; hit rate 0.81% among 360,000; AID 651636; in the data active means inhibition above about 38%;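 further: enzyme fragment complementation signal reports receptor beta-arrestin coupling in cells; 0% = agonist plus DMSO wells and 100% = wells without agonist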
Target sequence (P32249 whole entry, looked up, the tested form may be a part): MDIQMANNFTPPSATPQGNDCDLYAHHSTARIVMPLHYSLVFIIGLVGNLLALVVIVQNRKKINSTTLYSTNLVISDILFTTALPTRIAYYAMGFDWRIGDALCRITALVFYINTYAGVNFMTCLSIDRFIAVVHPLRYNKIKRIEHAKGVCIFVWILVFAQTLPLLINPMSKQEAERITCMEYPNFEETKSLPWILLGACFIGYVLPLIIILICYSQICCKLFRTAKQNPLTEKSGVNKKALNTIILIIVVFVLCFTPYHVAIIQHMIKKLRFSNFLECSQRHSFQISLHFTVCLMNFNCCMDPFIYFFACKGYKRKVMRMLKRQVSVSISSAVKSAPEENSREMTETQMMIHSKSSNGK
FXN GAA850 act: increases GAA850 frataxin promoter reporter activity; hit rate 0.56% among 360,000; HEK293 lucGAA850 FXN promoter luciferase reporter, 24 h; percent of 10 µM SAHA response; AID 540364; activation, % at 6 µM;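 active means activation above the average of all compounds screened plus 3 SD, cutoff fixed separately per campaign, cut at about 7.5% in these data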;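 further: 0% = DMSO wells and 100% = 10 µM SAHA wells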
APJ antag: APJ receptor antagonism | CHO-K1 APJ beta-arrestin complementation, luminescence | P35414 | AID 2521 | hit rate 0.32% among 330,000 | inhibition, % at 20 µM;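 active means inhibition above about 40% at 20 µM, limit read from the data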;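 further: cells challenged with 10 nM apelin-13 agonist together with compound; plate controls were apelin-13 plus DMSO wells for no effect and DMSO wells lacking apelin-13 for full effect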
APJ ag: APJ receptor agonism; AID 2520; hit rate 0.11% among 330,000; CHO-K1 APJ PathHunter beta-arrestin, luminescence; 0% DMSO wells, 100% apelin; activation, % at 20 µM; P35414;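 active means activation more than six SD over the plate average, tested at 20 µM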;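 further: 0% = DMSO alone and 100% = apelin-13 at 10 nM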
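Test system – PathHunter CHO-K1 APJ (AGTRL-1) beta-arrestin reporter cells · Input – 1000 cells/well · Compound – single test compound dose, 20 µM final, 1% DMSO · Times – compound stimulation 90 min at 25 °C, detection 60 min · Technique – beta-gal luminescence · Read-out basis – APJ–arrestin association signal · Control set – negative DMSO alone, positive Apelin-13 at 10 nM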
CCR6 antag: antagonists of human CCR6 receptor | hit rate 0.49% among 340,000 | CHO-K1 CCR6 PathHunter beta-arrestin, luminescence, CCL20-stimulated | inhibition, % at 20 µM | P51684;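 active means compounds whose inhibition of the agonist-driven luminescence signal at 20 µM reaches about 50%, limit read from the data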;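 further: cells stimulated with CCL20 at 14 nM final; plate controls were DMSO with CCL20 for no effect and DMSO without agonist for full effect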
GAA30 counter: GAA30 FXN promoter activation counter-screen. shares compounds with FXN GAA850 act. HEK293 lucGAA30 FXN promoter luciferase, 24 h; DMSO = 0%, 5 µM ipriflavone = 100%. activation, % at 6 µM. hit rate 66% among 1,900. AID 588350;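 active means mean activation above the mean of solvent-only control wells plus 3 SD, cut at about 22% in these data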;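 further: counterscreen of GAA850 promoter hits where activity marks nonselective or luminescence artifacts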
FXN GAA850 conf: confirmation of GAA850 frataxin (FXN) promoter activators; AID 588351; hit rate 86% among 1,900; HEK293 lucGAA850 FXN promoter luciferase reporter, 24 h; 100% = activation by SAHA; shares compounds with FXN GAA850 act; activation, % at 6 µM;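 active means mean activation above a set limit taken from the primary screen, cut at about 8% in these data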;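 further: 0% = DMSO wells and 100% = 10 µM SAHA wells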
Numbers without * were called inactive; nt = no result given.

SMILES	CXCR6 block	EBI2 block	FXN GAA850 act	APJ antag	APJ ag	CCR6 antag	GAA30 counter	FXN GAA850 conf
CC(=O)c1cccc(NC(=O)NC2CCCCCCC2)c1	2	7	0	-8	-3	19	nt	nt
O=C(COc1ccc(F)cc1)Nc1ccc2c(c1)OCCO2	5	-5	7.7*	0	-2	3	77*	22*
CC(/C=C/c1ccco1)=N/NC(=O)Cc1cccs1	-1	-4	8.2*	10	-2	-18	37*	18*
COc1ccc([C@H]2CC(=O)C=C(c3cc(OC)ccc3OC)C2)cc1	6	12	-3	11	-2	23	nt	nt
O=C(CSc1nnc(COc2ccc(Cl)cc2)o1)NC1CC2CCC1C2 (centres undefined)	-2	19	0	-4	-2	5	nt	nt
Cc1nn2c3ccccc3nc2c2ccccc12	2	15	11*	2	-5	-19	75*	31*
O=C(COc1ccc(Cl)cc1[N+](=O)[O-])NC1CCCCC1	-8	-13	8.1*	-2	-1	4	85*	29*
C[C@H](CO)N1C[C@H](C)[C@H](CN(C)S(=O)(=O)c2cccc(F)c2)OCc2ccccc2-c2c(n(C)c3ccccc23)C1=O	7	0	0	nt	nt	nt	nt	nt
O=[N+]([O-])c1ccc(OCc2cnc(Cl)s2)cc1	-4	-1	1	nt	nt	11	nt	nt
CCOC(=O)N(C)c1c(CC)nc2c(OCc3ccc(S(C)(=O)=O)cc3)cccn12	-11	-6	0	nt	nt	nt	nt	nt
CCCc1nnc2n1N=C(c1ccc(OC)c(OC)c1)CS2	3	-2	12*	-18	3	11	35*	13*
COCc1cc(C)nc(SCC(=O)c2ccc(O)c(O)c2)c1C#N	2	-7	10*	-17	7	15	40*	18*
O=C(Nc1nccs1)c1sc2ccccc2c1Cl	30	4	2	12	-3	39	nt	nt
Cc1ccc(-c2noc(-c3ccccc3F)n2)cc1	2	-2	8.1*	15	-3	21	135*	45*
COC(=O)c1cccc(CC2(C)C(=O)Nc3cc(-c4ccccc4Cl)ccc32)c1 (centres undefined)	10	1	17*	nt	nt	nt	58*	31*
O=C(CSC1=NCCN1)Nc1cccc([N+](=O)[O-])c1	23	4	9.5*	29	-2	11	43*	22*
Cc1ccc2c(CN3CCN(c4ccccc4)CC3)cc(=O)oc2c1	4	1	nt	nt	nt	nt	nt	nt
CS(=O)(=O)c1ccc(Cl)c(NC(=O)c2ccc(-n3cncn3)c([N+](=O)[O-])c2)c1	-8	-15	2	nt	nt	nt	nt	nt
CC(/C=C/c1ccco1)=N/NC(=O)OC(C)(C)C	-3	-7	8.8*	-5	-6	8	68*	27*
N/C(=N\N=C\c1ccc(O)cc1)c1nonc1N	-7	-9	2	1	-1	6	nt	nt
CNc1ccc(/C=C(\C#N)c2ccccn2)cc1[N+](=O)[O-]	6	5	5	3	-3	9	nt	nt
CCCCNc1c(-c2cccc(SC(C)CC)c2)nc2ccc(Cl)cn12 (centres undefined)	2	12	1	-9	-1	6	nt	nt
Cc1n[nH]c(C)c1S(=O)(=O)N(CC(=O)NC1CCCC1)c1ccc(C(C)C)cc1	-2	1	8.2*	4	0	11	21	9.5*
COc1nc(N)nc(NC23CC4CC(CC(C4)C2)C3)n1	2	-3	9.2*	-15	-6	-8	57*	20*
C=CCSc1nc(N)c(NC(=O)c2ccco2)c(=O)[nH]1	0	1	14*	11	-2	5	28*	9.8*
SMILES	CXCR6 block	EBI2 block	FXN GAA850 act	APJ antag	APJ ag	CCR6 antag	GAA30 counter	FXN GAA850 conf
O=c1c(O)c(-c2ccccc2)oc2ccccc12	16	12	8.7*	nt	nt	26	55*	18*
N#Cc1c(-c2ccncc2)cc(-c2ccc(F)cc2)nc1N	7	7	6	-16	-1	10	nt	nt
COCCNC(=O)C1(C)CCCN(C(=O)c2ccc(C(=O)OC)cc2)C1 (centres undefined)	5	-3	1	nt	nt	nt	nt	nt
COC(=O)C1=C(C(=O)OC)[C@]2([C@@H]3CC=CCN[C@@H](Cc4ccccc4)C(=O)N3Cc3ccccc3)C=C[C@H]1O2	8	8	9.1*	nt	nt	22	1	7
Cn1c(=O)c2cc(NC(=O)NCc3ccccc3)ccc2n1Cc1ccc(Cl)cc1	-10	-2	-5	nt	nt	nt	nt	nt
CCn1c(C)nc2cc(C(=O)N/N=C/c3ccccc3C)ccc21	-1	-36	13*	-2	-3	-9	93*	36*
CCOC(=O)[C@H]1[C@H]2COc3cc(OC)ccc3[C@@H]2N2C(=O)CN(CCc3c[nH]c4ccccc34)C(=O)[C@@]12C	-5	-12	1	9	-2	3	nt	nt
COC(=O)c1ccc2nc(-c3ccc(Cl)cc3)c(Cc3ccsc3)n2c1	9	30	nt	nt	nt	nt	nt	nt
Cc1ccc(S(=O)(=O)NC(=O)NCCCCNC(=O)NS(=O)(=O)c2ccc(C)cc2)cc1	3	4	-1	14	2	-19	nt	nt
Cc1ccc(S(=O)(=O)N(C)C[C@@H]2OCc3ccccc3-c3c(n(C)c4ccccc34)C(=O)N([C@H](C)CO)C[C@@H]2C)cc1	17	15	13*	nt	nt	nt	10	8.8*
COC(=O)C[C@H]1C=C[C@H](NC(=O)c2ccccn2)[C@@H](CO)O1	nt	2	nt	nt	nt	nt	nt	nt
Clc1ccc(-c2nnc(NCc3ccccc3)c3ccccc23)cc1	-6	27	0	1	4	3	nt	nt
CCC(C)(C)NC(=O)C(NS(=O)(=O)c1cccs1)c1ccccc1 (centres undefined)	1	6	10*	1	-1	8	15	10*
N/C(=N\N=C\c1cccc(O)c1)c1nonc1N	-5	3	7.9*	9	-4	6	128*	21*
O=C(N/N=C/C(Br)=C/c1ccccc1)c1ccccc1F	5	-8	8.5*	0	1	16	110*	42*
COCCOC(=O)C1=C(C)NC(=O)NC1c1ccc(OC(=O)c2ccco2)c(OC)c1 (centres undefined)	-3	-1	13*	5	0	4	33*	10*
CC(OC(=O)CCCC(=O)Nc1ccc(F)cc1)C(=O)c1ccccc1 (centres undefined)	7	1	0	-19	0	-2	nt	nt
COc1ccc(S(=O)(=O)N2CCOC2CNC(=O)C(=O)NCc2ccc3c(c2)OCO3)cc1 (centres undefined)	-16	-2	-2	13	-3	-9	nt	nt
